Here are results for 23 compounds from ChEMBL document CHEMBL3112499, “Identification of potent CNS-penetrant thiazolidinones as novel CGRP receptor antagonists” (Bioorg Med Chem Lett, 2014).

Each structure is given as a SMILES string. pIC50, pKi: −log10 of the molar value.

T1 sequence (Q16602 whole entry, one chain of several): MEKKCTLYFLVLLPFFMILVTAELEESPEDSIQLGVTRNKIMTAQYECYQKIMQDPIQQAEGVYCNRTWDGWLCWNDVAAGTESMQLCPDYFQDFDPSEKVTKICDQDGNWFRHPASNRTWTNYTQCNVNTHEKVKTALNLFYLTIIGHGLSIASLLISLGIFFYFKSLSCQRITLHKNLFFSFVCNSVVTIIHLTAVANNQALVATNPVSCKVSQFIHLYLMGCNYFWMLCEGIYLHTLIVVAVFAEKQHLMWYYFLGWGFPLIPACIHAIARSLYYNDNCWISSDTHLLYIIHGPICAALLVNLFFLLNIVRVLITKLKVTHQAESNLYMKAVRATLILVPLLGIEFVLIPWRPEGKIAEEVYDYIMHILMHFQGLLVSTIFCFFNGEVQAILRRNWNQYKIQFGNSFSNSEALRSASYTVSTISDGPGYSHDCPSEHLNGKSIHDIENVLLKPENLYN

The first assay concerns the target T1, Calcitonin gene-related peptide type 1 receptor (Homo sapiens, UniProt O60894+Q16602). Description: Displacement of [125I]CGRP from CGRP receptor in human SK-N-MC cell membranes preincubated for 30 mins followed by radioligand addition measured after 2 hrs by liquid scintillation counting.
On to `CC(C)(C)CCN1C(=O)C(CC(=O)N2CCC(N3Cc4ccccc4NC3=O)CC2)SC1c1cccc(F)c1F` (stereo unspecified), for which the pKi was 6.93.
With `CC(C)(C)CCN1C(=O)C(CC(=O)N2CCC(N3Cc4ccccc4NC3=O)CC2)SC1c1ccc(F)cc1F` (stereo unspecified), the pKi was 7.52.
The same measure, in the same setting: the value for `CC(C)(C)CCN1C(=O)C(CC(=O)N2CCC(N3Cc4ccccc4NC3=O)CC2)SC1c1c(F)cccc1F` (stereo unspecified) was 7.23.
With `CC(C)(C)CCN1C(=O)C(CC(=O)N2CCC(N3Cc4ccccc4NC3=O)CC2)SC1c1ccccc1N1CCNCC1` (stereo unspecified), the pKi is 8.70.
On the same count and under the same terms, the value for `CC(C)(C)CCN1C(=O)C(CC(=O)N2CCC(N3Cc4ccccc4NC3=O)CC2)SC1c1ccccc1N1CCOCC1` (stereo unspecified) was 7.28; that for `CC(C)(C)CCN1C(=O)C(CC(=O)N2CCC(N3Cc4ccccc4NC3=O)CC2)SC1c1ccccc1N1CCC(O)CC1` (stereo unspecified) was 7.74; that for `CC(C)(C)CCN1C(=O)C(CC(=O)N2CCC(N3Cc4ccccc4NC3=O)CC2)SC1c1ccccc1-n1ccnc1` (stereo unspecified) was 8.15.
Turning to `CC(C)(C)CCN1C(=O)C(CC(=O)N2CCC(N3Cc4ccccc4NC3=O)CC2)SC1c1ccccc1-n1cccn1` (stereo unspecified), the pKi is 7.40.
Still for that read-out and setting: in the case of `CC(C)(C)CCN1C(=O)C(CC(=O)N2CCC(N3Cc4ccccc4NC3=O)CC2)SC1c1ccccc1-c1cccnc1` (stereo unspecified) it was 7.66; in that of `CC(C)(C)CCN1C(=O)C(CC(=O)N2CCC(N3Cc4ccccc4NC3=O)CC2)SC1c1ccccc1-c1ccncc1` (stereo unspecified), 7.70.
The same measure, in the same setting: in the case of `CCCCN1CCN(c2ccccc2C2SC(CC(=O)N3CCC(N4Cc5ccccc5NC4=O)CC3)C(=O)N2CCC(C)(C)C)CC1` (stereo unspecified) it was 8.52; in that of `CC(C)(C)CCN1C(=O)C(CC(=O)N2CCC(N3Cc4ccccc4NC3=O)CC2)SC1c1ccccc1N1CCN(CCO)CC1` (stereo unspecified), 8.10.
Regarding `CN1CCN(c2ccccc2C2SC(CC(=O)N3CCC(N4CCc5ccccc5NC4=O)CC3)C(=O)N2CCC(C)(C)C)CC1` (stereo unspecified), the pKi was 8.70.
Turning to `CC(C)(C)CCN1C(=O)C(CC(=O)N2CCC(N3CCc4ccccc4NC3=O)CC2)SC1c1ccccc1N1CCNCC1` (stereo unspecified), the pKi is 9.00.
For `CN1CCN(c2c(F)cccc2C2SC(CC(=O)N3CCC(N4CCc5ccccc5NC4=O)CC3)C(=O)N2CCC(C)(C)C)CC1` (stereo unspecified), the pKi is 9.30.
On to `CN1CCN(c2cc(F)ccc2C2SC(CC(=O)N3CCC(N4CCc5ccccc5NC4=O)CC3)C(=O)N2CCC(C)(C)C)CC1` (stereo unspecified), for which the pKi is 7.85.
`CN1CCN(c2ccc(F)cc2C2SC(CC(=O)N3CCC(N4CCc5ccccc5NC4=O)CC3)C(=O)N2CCC(C)(C)C)CC1` (stereo unspecified): the negative-log Ki (pKi) is 7.85.
For the compound `CN1CCN(c2cccc(F)c2C2SC(CC(=O)N3CCC(N4CCc5ccccc5NC4=O)CC3)C(=O)N2CCC(C)(C)C)CC1` (stereo unspecified), the negative-log Ki (pKi) was 9.00.
Consider `CCN1CCN(c2c(F)cccc2C2SC(CC(=O)N3CCC(N4CCc5ccccc5NC4=O)CC3)C(=O)N2CCC(C)(C)C)CC1` (stereo unspecified), for which the negative logarithm of the Ki (pKi) is 10.15.
For the compound `CC(C)CCN(Cc1cc(Br)c(O)c(Br)c1)C(=O)CCC(=O)N1CCC(N2Cc3ccccc3NC2=O)CC1`, the pKi was 6.55.
For the compound `CN1C(=O)C(CC(=O)N2CCC(N3Cc4ccccc4NC3=O)CC2)SC1c1ccccc1` (stereo unspecified), the pKi was 6.69.
Regarding `CC(C)N1C(=O)C(CC(=O)N2CCC(N3Cc4ccccc4NC3=O)CC2)SC1c1ccccc1` (stereo unspecified), the negative-log Ki (pKi) was 6.94.
In the case of `CC(C)CCN1C(=O)C(CC(=O)N2CCC(N3Cc4ccccc4NC3=O)CC2)SC1c1ccccc1` (racemic), the pKi is 7.49.

Another assay deals with T1, Calcitonin gene-related peptide type 1 receptor. Description: Antagonist activity at CGRP receptor in human SK-N-MC cells assessed as inhibition of CGRP-stimulated cAMP production preincubated for 30 mins followed by CGRP addition measured after 3 hrs by beta-lactamase reporter gene-based FRET assay. The class given is functional, cell-based. The essentials:
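SK-N-MC cells (endogenous CGRP receptor) transduced with retroviral cAMP-responsive-promoter β-lactamase reporter; 30,000 cells/well grown overnight in MEM+10% FBS, 37 °C, 5% CO2. Medium swapped to MEM+1% FBS with compound, 30 min pre-incubation; CGRP added (final 200 pM), 3 h at 37 °C. CCF4/AM FRET substrate added, 2 h at room temperature, fluorescence read; n ≥ 3.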
In general terms: Changes in cAMP serve as a functional read-out for many G protein-coupled receptors.
Turning to `CC(C)(C)CCN1C(=O)C(CC(=O)N2CCC(N3Cc4ccccc4NC3=O)CC2)SC1c1cccc(F)c1F` (stereo unspecified), the pIC50 is 6.68.
As to `CC(C)(C)CCN1C(=O)C(CC(=O)N2CCC(N3Cc4ccccc4NC3=O)CC2)SC1c1ccc(F)cc1F` (stereo unspecified), the pIC50 was 6.72.
On to `CC(C)(C)CCN1C(=O)C(CC(=O)N2CCC(N3Cc4ccccc4NC3=O)CC2)SC1c1c(F)cccc1F` (stereo unspecified), for which the pIC50 is 6.77.
As to `CC(C)(C)CCN1C(=O)C(CC(=O)N2CCC(N3Cc4ccccc4NC3=O)CC2)SC1c1ccccc1N1CCNCC1` (stereo unspecified), the pIC50 was 7.22.
`CC(C)(C)CCN1C(=O)C(CC(=O)N2CCC(N3Cc4ccccc4NC3=O)CC2)SC1c1ccccc1N1CCOCC1` (stereo unspecified): the pIC50 is 6.80.
Consider `CC(C)(C)CCN1C(=O)C(CC(=O)N2CCC(N3Cc4ccccc4NC3=O)CC2)SC1c1ccccc1N1CCC(O)CC1` (stereo unspecified), for which the pIC50 was 7.36.
`CC(C)(C)CCN1C(=O)C(CC(=O)N2CCC(N3Cc4ccccc4NC3=O)CC2)SC1c1ccccc1-n1ccnc1` (stereo unspecified): the pIC50 is 7.07.
On to `CC(C)(C)CCN1C(=O)C(CC(=O)N2CCC(N3Cc4ccccc4NC3=O)CC2)SC1c1ccccc1-n1cccn1` (stereo unspecified), for which the pIC50 is 7.21.
Turning to `CC(C)(C)CCN1C(=O)C(CC(=O)N2CCC(N3Cc4ccccc4NC3=O)CC2)SC1c1ccccc1-c1cccnc1` (stereo unspecified), the negative logarithm of the IC50 (pIC50) is 7.06.
Still for that read-out and setting: in the case of `CC(C)(C)CCN1C(=O)C(CC(=O)N2CCC(N3Cc4ccccc4NC3=O)CC2)SC1c1ccccc1-c1ccncc1` (stereo unspecified) it was 7.00; in that of `CCCCN1CCN(c2ccccc2C2SC(CC(=O)N3CCC(N4Cc5ccccc5NC4=O)CC3)C(=O)N2CCC(C)(C)C)CC1` (stereo unspecified), 7.36.
Turning to `CC(C)(C)CCN1C(=O)C(CC(=O)N2CCC(N3Cc4ccccc4NC3=O)CC2)SC1c1ccccc1N1CCN(CCO)CC1` (stereo unspecified), the pIC50 was 7.44.
On to `CN1CCN(c2ccccc2C2SC(CC(=O)N3CCC(N4CCc5ccccc5NC4=O)CC3)C(=O)N2CCC(C)(C)C)CC1` (stereo unspecified), for which the pIC50 is 7.72.
As for `CC(C)(C)CCN1C(=O)C(CC(=O)N2CCC(N3CCc4ccccc4NC3=O)CC2)SC1c1ccccc1N1CCNCC1` (stereo unspecified), the pIC50 was 7.48.
Regarding `CN1CCN(c2c(F)cccc2C2SC(CC(=O)N3CCC(N4CCc5ccccc5NC4=O)CC3)C(=O)N2CCC(C)(C)C)CC1` (stereo unspecified), the pIC50 is 8.52.
Take `CN1CCN(c2cc(F)ccc2C2SC(CC(=O)N3CCC(N4CCc5ccccc5NC4=O)CC3)C(=O)N2CCC(C)(C)C)CC1` (stereo unspecified): the negative-log IC50 (pIC50) is 7.08.
As for `CN1CCN(c2ccc(F)cc2C2SC(CC(=O)N3CCC(N4CCc5ccccc5NC4=O)CC3)C(=O)N2CCC(C)(C)C)CC1` (stereo unspecified), the pIC50 is 7.14.
Consider `CN1CCN(c2cccc(F)c2C2SC(CC(=O)N3CCC(N4CCc5ccccc5NC4=O)CC3)C(=O)N2CCC(C)(C)C)CC1` (stereo unspecified), for which the pIC50 was 7.19.
Same read-out and setting: the value for `CCN1CCN(c2c(F)cccc2C2SC(CC(=O)N3CCC(N4CCc5ccccc5NC4=O)CC3)C(=O)N2CCC(C)(C)C)CC1` (stereo unspecified) was 8.70; that for `CC(C)CCN(Cc1cc(Br)c(O)c(Br)c1)C(=O)CCC(=O)N1CCC(N2Cc3ccccc3NC2=O)CC1` was 6.13; that for `CN1C(=O)C(CC(=O)N2CCC(N3Cc4ccccc4NC3=O)CC2)SC1c1ccccc1` (stereo unspecified) was 5.35.
As to `CC(C)N1C(=O)C(CC(=O)N2CCC(N3Cc4ccccc4NC3=O)CC2)SC1c1ccccc1` (stereo unspecified), the negative logarithm of the IC50 (pIC50) was 5.82.
As to `CC(C)CCN1C(=O)C(CC(=O)N2CCC(N3Cc4ccccc4NC3=O)CC2)SC1c1ccccc1` (racemic), the pIC50 is 6.43.

The pKi is the Ki on a negative log10 scale, so that one unit is a factor of ten. In general, pIC50 refers to −log10 of the IC50, conventionally taken in molar units.
